Measles CPE = compounds protecting cells from measles virus cytopathic effect, primary screen, measles RdRp inhibitor project, single point, MLSMR library, absorbance; 1.5% of 140,000 active; Measles virus-infected cells, CPE protection; protection (pct of control), % at 4 µM; in the data active = protection mostly above about 24%, no sharp cut-off; inactive = mostly below about 26%
Phagocyt inh = inhibitors of macrophage phagocytosis, primary screen, imaging, J774A.1 cells, IgG beads. J774A.1 macrophage IgG-bead phagocytosis. inhibition, % at 5 µM. 0.07% of 110,000 active. AID 1029, 2008;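 active = inhibition above the mean of the plate negative controls plus 5 SD, cut at about 13% in these data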;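 note: phagocytic index as fraction of beads internalized from green versus red external bead signal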
RAM network inh = inhibitors of the yeast RAM network, primary screen, dse1pr::URA3 reporter, 5-FOA selection; 1.8% of 190,000 active; inhibition, % at 50 µM; AID 868, 2007; S. cerevisiae dse1pr::URA3 reporter, 5-FOA growth OD615, 2 d; analog-sensitive cbk1-as2 kinase mutant strain;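 active = inhibition above a set limit, 3 SD over mean compound inhibition, cut at about 8.4% in these data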;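 note: inhibition rescues growth on 5-FOA so higher OD means more RAM inhibition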
BB579 growth dn = growth inhibitors of yeast BB579 in restrictive medium, primary screen, yeast lifespan-shortening project, S. cerevisiae. OD615, 48 h. inhibition, % at 10 µM. 0.51% of 140,000 active. AID 804, 2007;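 active = inhibition above a set limit, 3 SD over the mean compound inhibition, cut at about 44% in these data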
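System: Saccharomyces cerevisiae DeaD strain BB579, replicative lifespan model yeast | Buffer or medium: Restrictive glucose-based CSMM-D medium | Times: 4 h preincubation and 48 h exposure at 30 °C | Detection: OD615 turbidity measurement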
Yeast lifespan up = compounds extending yeast replicative lifespan, primary screen, S. cerevisiae, OD615; S. cerevisiae growth with nicotinamide; deaD strain in restrictive glucose medium; 0.68% of 130,000 active; inhibition of the nicotinamide effect, % at 10 µM;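 active = inhibition above a set limit, placed 3 SD over the median of all compounds, cut at about 26% in these data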
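Assay system: DeaD-strain S. cerevisiae. Medium: CSMM-D glucose medium, restrictive. Reagent: nicotinamide, 1.5 mM, co-present with compound. Compound: 10 µM single point, 0.25% DMSO. Schedule: culture preincubation 4 h, compound exposure 48 h, both 30 °C. Detection: absorbance at 615 nm.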
Large screens that a line does not name were inactive. Sampled rows, rich in hits. Any-hit rate of the full collection: about 3.6%.

O=C1CC(N2CCCN(C3CC(=O)N(c4ccc(F)cc4)C3=O)CC2)C(=O)N1c1ccc(F)cc1 (stereo not given)	Measles CPE 55
CCOC(=O)c1c(C)n2c3c(cc(C)cc13)CCC2	none (no result: Measles CPE, Phagocyt inh, BB579 growth dn, Yeast lifespan up)
CN(C)S(=O)(=O)c1ccc(NS(=O)(=O)/C=C/c2ccccc2)cc1	Measles CPE 44.1
Clc1ccccc1-c1ncnc2ccc(Br)cc12	none (no result: Measles CPE, Phagocyt inh, BB579 growth dn, Yeast lifespan up)
CC1CCCCN1CCCNC(=O)C1CCN(c2nc3ccccc3o2)CC1 (stereo not given)	none
O=C1NC2(CCc3ccccc3C2)C(=O)N1CCOc1cccc(Cl)c1 (stereo not given)	Measles CPE 23
Cc1cc2c(ncn2Cc2ccccc2)c([N+](=O)[O-])c1C	none (no result: Phagocyt inh)
Cn1c(N)c(C(=O)COC(=O)C2CC(=O)N(Cc3ccccc3)C2)c(=O)n(C)c1=O (stereo not given)	none (no result: Measles CPE, Phagocyt inh, BB579 growth dn, Yeast lifespan up)
CC1=CC2CC1C1C(=O)N(c3ccc(S(=O)(=O)Nc4nc(C)cc(C)n4)cc3)C(=O)C21 (stereo not given)	RAM network inh 9.8
COc1ccc(CN=C(Nc2ccccc2)SC2CC(=O)N(C)C2=O)cc1 (stereo not given)	none
Cc1cc2nc(C)n3c4ccccc4nc3n2n1	BB579 growth dn 86 (no result: Phagocyt inh)
Cc1nn(-c2ccccc2)c(Cl)c1C(=O)NCc1cccs1	none
COc1ccc(-c2c(C#N)c(N)nc3c2CCCCCC3)cc1OC	Measles CPE 42
CC1(C)Cc2ccccc2-c2nnc(C(F)(F)F)n21	Measles CPE 41
COc1cc(OC)cc(C(=O)Nn2c(C)nc3ccccc3c2=O)c1	none
COc1ccc(C(NC(=O)CNC(C)=O)C(=O)Nc2ccc(C(C)C)cc2)cc1 (stereo not given)	Measles CPE 43
CC1(C(=O)N(Cc2ccccc2)Cc2ccccc2)CC1(Br)Br (stereo not given)	RAM network inh 8.8
O=C1/C(=C\c2ccc(O)cc2)SC(=S)N1c1cccnc1	none (no result: Measles CPE, Phagocyt inh, BB579 growth dn, Yeast lifespan up)
COc1ccc(N(CC(=O)NN=C2CCCC2)S(=O)(=O)c2ccccc2)cc1	Measles CPE 44 (no result: Phagocyt inh)
COC(=O)[C@@H](NC(=O)Nc1cccc(Br)c1)C(C)C	none
COCCN1C(=O)c2ccc(C(=O)Nc3nccs3)cc2C1=O	Measles CPE 30
CSc1nnc(Cc2sc(-c3ccccc3)nc2-c2ccccc2)o1	none
CCOC(=O)c1sc2nccc(OC)c2c1N=CNOC	none (no result: Measles CPE, Phagocyt inh, BB579 growth dn, Yeast lifespan up)
Cc1cc(-c2ccccc2)nc(SCC(=O)c2cccc([N+](=O)[O-])c2)n1	RAM network inh 11
Cc1nc(COC(=O)c2ccc(S(=O)(=O)N3CCCC3)cc2)cs1	none
COc1cc(OC)cc(-c2nc3ccccc3c(=O)n2OC(=O)c2ccc(C)c(C)c2)c1	Yeast lifespan up 64
CCCc1cc(-c2[nH]ncc2-c2ccc3c(c2)OCCCO3)c(O)cc1OC	none
Cc1ccc(S(=O)(=O)/N=C2/NC(=O)/C(=C/c3ccc(Br)o3)S2)cc1	Measles CPE 25
O=C(Nc1scc(-c2cccs2)c1C(=O)O)c1cccs1	Yeast lifespan up 35
CC(OC(=O)CCCc1nc2ccccc2s1)C(N)=O (stereo not given)	Measles CPE 29
Oc1ccccc1C=Nc1ccccc1-c1nc2ccccc2[nH]1	Measles CPE 58
CCN1C(=O)/C(=C/N2CC(C)CC(C)C2)SC1=S (stereo not given)	RAM network inh 9.7
CCCCOc1ccc(C(=O)Nc2ccc(C)cc2[N+](=O)[O-])cc1	RAM network inh 9.1
Cc1ccc(C(=O)N/C(=C\c2cccs2)C(=O)NCc2ccncc2)cc1	Measles CPE 46.8 (no result: Phagocyt inh)
CC1=C(C)CC(C(=O)c2ccccc2)C(C(=O)O)C1 (stereo not given)	Measles CPE 48 (no result: Phagocyt inh)
Cc1ccc(C(=O)NCCSC2CCCCC2)cc1S(=O)(=O)Nc1ccccc1	RAM network inh 11
CCSC(=O)N(CC)CC(=O)Nc1c(CC)cccc1CC	Measles CPE 32
Cc1cccc(N2CCN(C(=O)NCc3ccc(Cl)cc3)CC2)c1	none (no result: Phagocyt inh, Yeast lifespan up)
CC(=O)C1=C(O)C(=O)N(CCc2c[nH]c3ccccc23)C1c1cccc(O)c1 (stereo not given)	Measles CPE 25 (no result: Phagocyt inh)
Cc1noc2ncnc(Oc3ccc(Cl)cc3Cl)c12	none (no result: Measles CPE, Phagocyt inh, BB579 growth dn, Yeast lifespan up)
Cc1ccc2c3c([nH]c2c1C)-c1nonc1CC3	Measles CPE 43 (no result: Phagocyt inh, Yeast lifespan up)
Cn1c(=NC(=O)c2ccc(S(=O)(=O)N3CCCc4ccccc43)cc2)sc2cc(S(C)(=O)=O)ccc21	RAM network inh 10
Cc1ccc(-c2noc(CN(C(=O)CCCCCN3C(=O)c4ccccc4C3=O)C(C)C)n2)cc1	RAM network inh 9.8
CCN1C(=O)/C(=C/N(C(C)=O)c2ccccc2)N(c2ccccc2)C1=S	Yeast lifespan up 35
Cc1c(/C=C/C(=O)c2ccc(O)cc2)cnn1C	Measles CPE 41.9
CC(C)CNC(=O)COC(=O)c1n[nH]c2ccccc12	none (no result: Measles CPE, Phagocyt inh, BB579 growth dn, Yeast lifespan up)
O=C(Nc1ccc(N2CCCCC2)c(Cl)c1)c1cccnc1	Measles CPE 61
O=C(COc1c(Br)cc(Br)c2cccnc12)N1CCc2ccccc2C1	BB579 growth dn 99
CN1C(=O)C(O)(CC(=O)c2ccccc2O)c2cc(Br)ccc21 (stereo not given)	BB579 growth dn 53.6
CCC(C)NC(=O)c1ccccc1NC(=O)COc1ccc(OC)cc1 (stereo not given)	none
O=C1N=c2ccc(Br)cc2=C1c1sc(=S)n(NS(=O)(=O)c2ccccc2)c1O	none (no result: Measles CPE, Phagocyt inh, BB579 growth dn, Yeast lifespan up)
COc1ccc(C2CC(c3cccs3)=NN2C(=O)CSc2nc3ccccc3o2)cc1 (stereo not given)	RAM network inh 8.5
Oc1ccc(/C=N/NC(=S)Nc2cccnc2)c(O)c1	none
Cc1csc(C(C)N(C)C(=O)CCc2nnc(CCc3ccccc3)o2)n1 (stereo not given)	none (no result: Measles CPE, Phagocyt inh, BB579 growth dn, Yeast lifespan up)
CCCNC(=O)c1c(N)n(-c2cccc(OC)c2)c2nc3ccccc3nc12	none (no result: Phagocyt inh)
O=C(Nn1c(Cc2ccccc2)nc2ccccc2c1=O)c1c(O)c2cccc3c2n(c1=O)CCC3	none (no result: Measles CPE, Phagocyt inh, BB579 growth dn, Yeast lifespan up)
Cc1ccc(C(=O)N2CCC(C)CC2)cc1C	none (no result: Phagocyt inh, Yeast lifespan up)
CC(=O)Nc1ccc(/C=N/N2CCCCC2)cc1	none (no result: Measles CPE, Phagocyt inh, BB579 growth dn, Yeast lifespan up)
COc1ccc(-c2csc(N3C(=O)C4C5c6ccccc6C(c6ccccc65)C4C3=O)n2)cc1 (stereo not given)	none
CCOC(=O)c1sc(NC(=O)C(CC)Sc2nnc3c4ccccc4n(C(C)C)c3n2)nc1C (stereo not given)	RAM network inh 8.6
Clc1ccc(-c2nc3ccccc3n2OCc2ccccc2)cc1	Measles CPE 39
COc1ccccc1OCCCn1cc(C#N)c2ccccc21	none
N#Cc1c(N)nc2c(c1-c1ccncc1)CCCCC2	none (no result: Yeast lifespan up)
O=c1c(C(c2ccccc2)c2c(O)nc3n(c2=O)CCS3)c(O)nc2n1CCS2	none
Cc1ccc(Cl)cc1-c1ccc(C=Nc2ccc(N3CCOCC3)cc2)o1	Measles CPE 60
COC(=O)c1ccc(COc2ccccc2/C=N/NS(=O)(=O)c2ccc(C)cc2)cc1	none
CCC(C)[C@@H](N)C(=O)N/N=C/c1ccc2ncccc2c1 (stereo not given in full)	none
CC(C)(C)C1CCC(C(=O)OCC(=O)Nc2ccc3[nH]c(=O)[nH]c3c2)CC1 (stereo not given)	none (no result: Measles CPE, Phagocyt inh, BB579 growth dn, Yeast lifespan up)

Assay outcomes as filed in PubChem.
